Source: PubChem (The Scripps Research Institute Molecular Screening Center)
NR2E3 ag-1: human photoreceptor-specific nuclear receptor agonism | CHO-S Gal4-NCOR/VP16-NR2E3 two-hybrid, luciferase | inhibition of corepressor binding, % at 3.98 µM | actives 0.35% (n = 360,000);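 active = inhibition above the mean of all tested compounds plus 3 SD, cut at about 70% in these data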;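 note: 0% = DMSO with NR2E3 transfected cells and 100% = cells lacking NR2E3 construct; higher means lower luciferase signal from less NR2E3 corepressor binding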
NR2E3 ag-2: NR2E3 (human) agonism; GST-NR2E3/biotin-RetCOR TR-FRET, 1536-well; actives 0.12% (n = 320,000); AID 2300; inhibition of corepressor binding, % at 4.78 µM;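 active = percent inhibition above the cutoff of mean plus 3 SD of all tested compounds, set per screening campaign, cut at about 20% in these data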;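 note: 0% = DMSO wells and 100% = biotin wells as full block of FRET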
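Material: NR2E3–RetCOR corepressor complex / Amount: 1.35 nM GST-NR2E3 / Medium: Tris pH 7.5 / Compound: single nominal compound dose of 4.8 µM / Incubation: 5 h at 4 °C / Technique: TR-FRET, Eu(K)-anti-GST donor, streptavidin-D2 acceptor, ex 340, em 617/671 nm / Read-out basis: percent loss of FRET ratio relative to control wells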
GalR3 antag: human GalR3 antagonism; actives 0.44% (n = 360,000); inhibition, % at 3 µM; O60755; AID 651719; HEK293 GalR3-CNG cAMP membrane potential fluorescence; galR3 body fused to GalR1 C-terminus;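 active = inhibition above the screen-wide average plus 3 SD, cut at about 13% in these data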;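 note: forskolin and galanin both at EC90 stimulate the cells; cAMP rise reported by CNG channel membrane potential dye signal; 0% = forskolin plus galanin with DMSO and 100% = forskolin alone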
Target sequence (O60755 1-299 limits assumed): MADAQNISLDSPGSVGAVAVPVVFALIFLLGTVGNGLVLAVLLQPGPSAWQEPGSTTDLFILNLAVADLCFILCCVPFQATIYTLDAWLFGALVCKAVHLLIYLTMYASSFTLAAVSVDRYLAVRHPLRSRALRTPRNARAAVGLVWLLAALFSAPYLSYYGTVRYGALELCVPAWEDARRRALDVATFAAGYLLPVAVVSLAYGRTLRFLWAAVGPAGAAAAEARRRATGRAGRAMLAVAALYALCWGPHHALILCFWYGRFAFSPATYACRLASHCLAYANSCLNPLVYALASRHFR
SMARCA2 activ: SMARCA2 function activation, primary screen | MG213 cells, MMTV-luciferase reporter, dexamethasone, overnight | actives 1% (n = 370,000) | activation, % at 9.1 µM; in the data active = activation above about 7.8%;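 note: 0% = vehicle wells and 100% = reference activator wells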
NR2F2 inh: NR2F2 (human) inhibition, primary screen. P24468. HEK293T NGFI-A luciferase reporter, luminescence. inhibition, % at 8.6 µM. actives 0.7% (n = 370,000);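 active = inhibition above a per-plate cutoff, mean inhibition of test wells between control levels plus 3 SD, cut at about 38% in these data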;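 note: cells cotransfected with COUP-TFII expression vector driving the NGFI-A reporter; 0% = median of COUP-TF2 test wells and 100% = reporter-only cells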
Target sequence (P24468 whole entry, looked up): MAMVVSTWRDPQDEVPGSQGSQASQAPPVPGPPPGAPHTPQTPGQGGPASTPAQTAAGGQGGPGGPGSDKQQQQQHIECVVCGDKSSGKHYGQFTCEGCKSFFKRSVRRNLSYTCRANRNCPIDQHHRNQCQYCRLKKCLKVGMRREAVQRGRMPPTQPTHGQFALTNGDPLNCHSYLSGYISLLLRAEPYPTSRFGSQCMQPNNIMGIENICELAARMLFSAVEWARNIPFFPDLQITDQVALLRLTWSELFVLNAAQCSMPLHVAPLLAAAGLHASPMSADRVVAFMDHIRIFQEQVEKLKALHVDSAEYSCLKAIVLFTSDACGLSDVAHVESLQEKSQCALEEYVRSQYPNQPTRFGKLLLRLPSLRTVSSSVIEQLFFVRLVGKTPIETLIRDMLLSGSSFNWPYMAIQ
GalR3 antag conf: GalR3 (human) antagonism, confirmation. shares compounds with GalR3 antag. HEK293 GalR3 CNG cAMP biosensor, membrane potential fluorescence; galR3 fused to GalR1 carboxy tail; challenged with forskolin and galanin at EC90. inhibition, % at 3 µM. actives 59% (n = 1,600). AID 652245;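 active = inhibition above the primary screen's cutoff, the mean inhibition of all screened compounds plus 3 SD, cut at about 13% in these data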;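 note: 0% = forskolin plus galanin and 100% = forskolin alone with DMSO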
CNG parental: acts as nonspecific agonist in parental HEK-CNG cells | shares compounds with GalR3 antag | HEK293-CNG parental cells, cAMP membrane potential fluorescence; normalised: DMSO wells 0%, forskolin wells 100% | activation, % at 3 µM | actives 10% (n = 1,600) | AID 652268; in the data active = activation above about 1.3%
Gal4-VP16 ctr: VP16 inhibition counter-screen for COUP-TFII | inhibition, % at 8.5 µM | actives 25% (n = 2,500) | shares compounds with NR2F2 inh | AID 687007 | HEK293 Gal4-VP16 luciferase reporter, luminescence; in the data active = inhibition above about 13%
COUP-TFII conf: COUP-TFII (NR2F2) inhibition, confirmation assay; inhibition, % at 8.5 µM; shares compounds with NR2F2 inh; HEK293 NGFI-A luciferase reporter, luminescence; actives 45% (n = 2,500); AID 687008;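 active = mean inhibition over three repeats above a set limit taken from the earlier primary screen, cut at about 38% in these data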;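 note: 100% = cells given the luciferase reporter alone without the COUP-TF2 vector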
Active calls of the source: *; . = not tested or not shown. The list is not random: actives were taken first. Their share in the collection is about 2.2%.

SMILES | NR2E3 ag-1 | NR2E3 ag-2 | GalR3 antag | SMARCA2 activ | NR2F2 inh | GalR3 antag conf | CNG parental | Gal4-VP16 ctr | COUP-TFII conf
COc1ccc(CCNC(=O)c2ccc(Cl)c(S(=O)(=O)N3CCCCCC3)c2)cc1 | 42 | 1 | 88* | -4 | 63* | 99* | 0 | 5 | 41*
Cc1oc(-c2ccc(Cl)cc2)nc1CS(=O)CC(=O)NCCCN1CCN(Cc2ccccc2)CC1 (centres undefined) | 43 | 2 | 69* | -6 | 62* | 110* | 2.0* | 8 | 65*
O=C(N[C@@H]1C[C@@H]2O[C@@H](CO)CC[C@@H]2O[C@@H]1CCc1ccc(-c2ccccc2)cc1)c1cnccn1 | . | . | . | -2 | 0 | . | . | . | .
c1ccc(C2CCC3(CC2)CCC3NCc2cccs2)cc1 (centres undefined) | . | . | . | . | 9 | . | . | . | .
CC(C)(C)c1ccc(C(=O)Nc2ccc(CN3CCS(=O)(=O)CC3)cc2)cc1 | -14 | -3 | 34* | -9 | 47* | 103* | 0 | -16 | 32
CCOC(=O)c1ccc(NC(=O)c2ccc(C)c(S(=O)(=O)N3CCOCC3)c2)cc1 | 27 | 1 | 98* | -3 | 81* | 107* | 0 | 6 | 82*
Cc1cccc(/C=C(\c2nc3ccccc3[nH]2)S(=O)(=O)c2ccccc2)c1 | 43 | . | 11 | -7 | 33 | . | . | . | .
Cc1ccccc1Cn1cc(CN2[C@H](CC(C)C)COc3cc(Br)ccc3S2(=O)=O)nn1 | . | . | . | 2 | -12 | . | . | . | .
Cc1cc(-c2ccc(S(=O)(=O)NCc3ccc(F)cc3)cc2)on1 | 24 | 2 | 1 | -4 | 14 | . | . | . | .
C=CCN(Cc1ccc2c(c1)OCO2)C(C#CC1CC1)C(C)C (centres undefined) | . | . | . | -5 | 15 | . | . | . | .
CCN(CC)S(=O)(=O)c1ccc(C(=O)Nc2ccc(Cc3ccncc3)cc2)cc1 | 47 | 0 | 34* | -7 | 51* | 76* | 0 | 9 | 56*
CCc1cc2c(=O)c(-c3nc(C)cs3)coc2cc1O | -99 | -8 | -9 | 4 | -30 | . | . | . | .
Cc1ccc(S(=O)(=O)N2CCOCC2)cc1NC(=O)c1cccc(S(=O)(=O)N2CCCC2)c1 | -16 | -1 | . | -4 | 2 | 3 | 0 | . | .
Cc1nn(-c2ccc3ccccc3c2)c(=O)c2ccccc12 | -126 | -2 | -3 | 6 | -40 | . | . | . | .
COc1ccc(CN(C)C(=O)c2ccc(OCC(=O)Nc3cccc(C(F)(F)F)c3)c(OC)c2)cc1 | 8 | . | 18* | -4 | 64* | 85* | 0 | -2 | 48*
O=C(Nc1ccncc1)c1ccc(Cl)c(S(=O)(=O)N2CCc3ccccc32)c1 | -9 | 3 | 40* | -4 | 73* | 61* | 0 | 2 | 60*
CCN1CCCCC(NC(=O)c2ccccc2OC)C1=O (centres undefined) | . | . | . | -2 | 3 | . | . | . | .
COCCn1c(C)cc(C(=O)COc2nc3ccccc3nc2C)c1C | 37 | -2 | 98* | -4 | 67* | 85* | 0 | 6 | 47*
COC(=O)c1ccc(Cn2ccc3ccc(-c4ccc5ccn(C(=O)c6ccccc6C)c5c4)cc32)cc1 | . | . | . | -1 | 8 | . | . | . | .
COCCn1c(C)cc(C(=O)CSc2nc3ccccc3c(=O)[nH]2)c1C | -81 | -3 | -6 | 7 | -24 | . | . | . | .
COc1ccc(CCC(=O)Nc2ccc(Cl)c(S(=O)(=O)N3CCCC3)c2)cc1 | 2 | 0 | 66* | -6 | 59* | 112* | 0 | -1 | 38*
COc1ccc(Nc2ncnc3ccccc23)cc1 | -118 | 1 | -2 | 8 | -15 | . | . | . | .
Cc1cc2nc(-c3cccc(Br)c3)c(Cc3cccc(Cl)c3)n2c(C)c1Br | -1 | . | -8 | 0 | 5 | . | . | . | .
O=C(NCC1CCN(Cc2ccc(Cl)cc2)CC1)C1CCCN(c2ncnc3c2nc2n3CCCCC2)C1 (centres undefined) | -9 | 0 | 62* | -4 | 58* | 84* | 2.0* | 8 | 34
O=C(c1ccc(S(=O)(=O)c2ccc(F)cc2)c([N+](=O)[O-])c1)N1CCCCCC1 | -12 | 3 | 44* | -5 | 43* | 49* | -1 | 18* | 22
SMILES | NR2E3 ag-1 | NR2E3 ag-2 | GalR3 antag | SMARCA2 activ | NR2F2 inh | GalR3 antag conf | CNG parental | Gal4-VP16 ctr | COUP-TFII conf
O=C(NC1CCN(Cc2ccccc2)CC1)c1cccc(S(=O)(=O)Nc2ccc(F)cc2)c1 | -5 | 1 | 17* | -4 | 55* | 54* | 0 | 3 | 34
CCCCNC(=O)C[C@H]1C[C@@]2(C(=O)OC)C(=C[C@H](COCc3ccccc3)O[C@@H]2C)N(CCc2ccc(OC)c(OC)c2)C1=O | . | . | . | -2 | -11 | . | . | . | .
O=C(Nc1ccc(S(=O)(=O)N2CCCCC2)cc1)c1ccc(CN2CCc3ccccc3C2)cc1 | 54 | 1 | 106* | -4 | 70* | 105* | -1 | 18* | 80*
O=C(CSC1=NCCS1)Nc1ccnc2ccccc12 | 39 | 0 | 99* | -5 | 41* | 109* | 0 | 6 | 51*
COc1ccc(-c2cc(C(=O)Nc3sc4c(c3C#N)CCCC4)c3ccccc3n2)cc1 | -25 | -3 | -1 | 1 | -5 | . | . | . | .
O=C(Nc1ccc(S(=O)(=O)Nc2ccccc2)cc1)c1ccc(CN2CCOCC2)cc1 | 1 | 3 | 98* | -6 | 69* | 110* | -1 | 9 | 25
CC(c1ccccc1)N1CC[C@H]2C=CC[C@@H](C(=O)Nc3ccc(F)c(F)c3)[C@H]2C1=O (some centres undefined) | . | . | . | . | -4 | . | . | . | .
COc1ccccc1NS(=O)(=O)c1ccc(C)c(C(=O)NC2CCN(Cc3ccccc3)CC2)c1 | -10 | . | 33* | -3 | 47* | 81* | 0 | 2 | 29
Cc1ccc(NC(=O)CSc2ccc3c(c2)OCCO3)c(O)c1 | -4 | 3 | 33* | -4 | 39* | 75* | -1 | 4 | 37
COc1ccc(OCC(=O)Nc2ccc3oc(-c4ccncc4)nc3c2)cc1 | -1 | 0 | -1 | 0 | -46 | . | . | . | .
COc1ccc(CC(=O)Nc2cccc(S(=O)(=O)N3CCCC3)c2)cc1OC | 46 | -4 | 85* | -6 | 62* | 28* | -1 | 6 | 45*
